Test results from PMC3755880 (The Biochemical journal, 2009).
No end group written: not given here.

Legend:
human PKN1 [1] = target: T1, human PKN1 (Homo sapiens, UniProt Q16512); assay: In vitro kinase assay, δpeptide substrate, PKN1 catalytic domain; type: biochemical; details: for inhibition of peptide kinase activity of PKN1: δpeptide substrate, various peptide concentrations, up to 50 μM, 30 °C, 5 min, pH 7.5, 40 μM ATP, representative of three independent experiments
PKN [2] = target: T2, PKN (Homo sapiens, UniProt Q16512); details: cited from earlier work; for inhibition of kinase activity of PKN: ref [20]
T2 sequence (Q16512 543-942 limits assumed): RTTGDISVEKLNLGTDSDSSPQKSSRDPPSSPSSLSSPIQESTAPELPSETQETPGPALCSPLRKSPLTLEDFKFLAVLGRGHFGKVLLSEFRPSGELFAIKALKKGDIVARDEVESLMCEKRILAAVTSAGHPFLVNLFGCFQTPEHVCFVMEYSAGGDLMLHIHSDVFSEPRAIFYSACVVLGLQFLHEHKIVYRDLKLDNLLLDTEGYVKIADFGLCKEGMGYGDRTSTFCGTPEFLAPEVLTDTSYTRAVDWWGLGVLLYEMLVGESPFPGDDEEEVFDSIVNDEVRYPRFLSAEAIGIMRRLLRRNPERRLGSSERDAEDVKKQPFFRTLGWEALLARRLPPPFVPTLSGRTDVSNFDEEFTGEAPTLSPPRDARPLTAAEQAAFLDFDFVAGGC

[3] = test system: interaction between Iα and the catalytic domain of PKN1; details: ref [24]; cited from earlier work
[4] = test system: androgen receptor-induced tumour cell proliferation; details: by inhibition of PKN1; ref [7]; cited from earlier work
cellular membranes = details: ref [28]; cited from earlier work
human PKN1 [5] = target: T1, human PKN1; assay: Phosphorylation of GST-tagged oligopeptides by PKN1; type: biochemical; details: GST-fused peptide substrate; 30 °C, 5 min
rat PKCδ = assay: Phosphorylation of GST-tagged oligopeptides by PKCδ; type: biochemical; details: GST-fused peptide substrate; 30 °C, 5 min
PKCδ = details: ref [24]; cited from earlier work
[6] = test system: catalytic domain of all isoforms of PKNs; details: ref [24], cited from earlier work
PKA = details: ref [24]; cited from earlier work
PKN [7] = target: T2, PKN; assay: In vitro kinase assay, PKN; type: biochemical; details: Supplementary Figure S4
Procedure, shortened: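 Catalytic domains of human PKN1 (543–end) and PKC isoforms were GST-fused, baculovirus/Sf9-expressed and affinity-purified. 10 ng kinase was incubated 5 min at 30 °C in 20 mM Tris/HCl pH 7.5, 4 mM MgCl2, 40 μM ATP, [γ-32P]ATP, 100 μM δpeptide (PKCδ 137–153, A147S) and BSA or GST, ± peptides. Reactions were read on P81 paper by Cherenkov counting; no-peptide activity = 100%.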

rat PKCα = assay: Phosphorylation of GST-tagged oligopeptides by PKCα; type: biochemical; details: GST-fused peptide substrate; 30 °C, 5 min
Procedure, shortened: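 GST-fused rat PKCα catalytic domain (332–end) was Sf9/baculovirus-expressed and purified. Reactions were stopped in boiled Laemmli buffer, run on 15% SDS/PAGE, and phosphorylation was read by radioactivity imaging.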

T1 sequence (Q16512 543-942 limits assumed): as above

NERHEVQLDMEPQGCLV
inhibition of peptide kinase activity of PKN1 (human PKN1 [1]): did not inhibit

CC1CNCCN1S(=O)(=O)c1cccc2cnccc12 (stereo not shown) [H-7]
inhibition of kinase activity of PKN (PKN [2]): potently inhibit

CCCCC/C=C\C/C=C\C/C=C\C/C=C\CCCC(=O)O [Arachidonic acid, arachidonic acid]
effect on interaction between Iα and catalytic domain of PKN1 [3]: directly interfere with the interaction | relief of autoinhibition of wild-type PKN1 by Iα [3]: relieve the catalytic activity of wild-type PKN1 from autoinhibition by Iα | activation of PKN in vitro (PKN [2]; ref [1]): activated

Cn1cc(C2=C(c3cn(CCCSC(=N)N)c4ccccc34)C(=O)NC2=O)c2ccccc21 [Ro318220]
effect on androgen receptor-induced tumour cell proliferation [4]: blocks proliferation

O=C(O)CCCc1ccc2ccc3cccc4ccc1c2c34 [Pyrenebutyrate, pyrenebutyrate]
ability of CPP-fused peptides to translocate across cellular membranes (cellular membranes): improve the ability of CPP-fused peptides to translocate across cellular membranes

LSKVTSKCGS [tau320]
phosphorylation by PKN1 (human PKN1 [5]): efficiently phosphorylated | phosphorylation by PKCδ (rat PKCδ): efficiently phosphorylated

PVIERIPRLRRQKKI
inhibition of peptide kinase activity of PKN1 (human PKN1 [1]): partially inhibited

His6-tagged Iα: His-tagged region comprising amino acid residues 455–511 of PKN1
effect on PKCδ (PKCδ): no inhibitory effect | inhibition of PKN kinase activity by His-tagged Iα ([6]; direct effects on the catalytic region): potently inhibited | inhibition of catalytic domain of all PKN isoforms [6]: inhibited | effect on PKA (PKA): no inhibitory effect

PRLRRQKKIFSKQQG-NH-CH2CH2-SH [PRL-SH]
selectivity for PKN over PKC in vitro (PKN [7]): selective inhibition of PKN

AEVTFRNPVIERIPRLRR
inhibition of peptide kinase activity of PKN1 (human PKN1 [1]): partially inhibited

CN(C)CCCn1cc(C2=C(c3c[nH]c4ccccc34)C(=O)NC2=O)c2ccccc21 [bisindolylmaleimide I]
inhibition of kinase activity of PKN (PKN [2]): potently inhibit

PRLRRQKKIFSKQQG [PRL]
Ki (human PKN1 [1]): 700 nM | effect on apparent Km for δpeptide (human PKN1 [1]; Michaelis–Menten fit, increasing PRL concentrations): increased the apparent Km

KRRKPSFRNP [NS1]
phosphorylation by PKCα (rat PKCα): efficiently phosphorylated | phosphorylation by PKCδ (rat PKCδ): efficiently phosphorylated

QKKIFSKQQGKAFQAARQMN
inhibition of peptide kinase activity of PKN1 (human PKN1 [1]): partially inhibited
